How the values were obtained:
[1] = species: Rattus norvegicus; experiment: CNS activity was measured by the ability to restore the anticonvulsant effect of methazolamide in reserpine treated rats; type: functional; design: unit not given beside the values
Summary of the method: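 Rats pretreated with reserpine received varying doses of analogue, and the read-out was restoration of methazolamide's anticonvulsant activity. Potency is expressed relative to TRH.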

[2] = Acid dissociation constant was measured; type: ADME
[3] = test system: Rattus norvegicus; experiment: Compound was evaluated in vivo for its ability to stimulate release of [125I]-labeled T3 and T4 after administration of varying doses; type: functional
Summary of the method: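 Varying doses of analogue were given in vivo, with ¹²⁵I-labeled T₃ and T₄ measured afterwards. Potency is expressed relative to TRH.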

| Structure (SMILES) | pKa [2] | CNS activity [1] | Hormonal activity [3] |
| --- | --- | --- | --- |
| NC(=O)[C@@H]1CSCN1C(=O)[C@H](Cc1c[nH]cn1)NC(=O)[C@@H]1CCCC(=O)N1 [listing 2 of 2 here] |  | 35 | 1 |
| COC(=O)[C@@H]1CCCCN1C(=O)[C@H](Cc1c[nH]cn1)NC(=O)[C@@H]1CCC(=O)N1 [listing 2 of 2 here] |  | 1 | 0.2 |
| COC(=O)[C@@H]1CCCCN1C(=O)[C@H](Cc1c[nH]cn1)NC(=O)[C@@H]1CCCC(=O)N1 |  | 0.9 | 0.02 |

Now from value to compound, other results behind:

| pKa [2] | Structure (SMILES) | CNS activity [1] | Hormonal activity [3] |
| --- | --- | --- | --- |
| 6.18 | NC(=O)[C@@H]1CCCN1C(=O)[C@H](Cc1c[nH]cn1)NC(=O)[C@@H]1CCCC(=O)N1 | 4 | 1 |
| 6.1 | NC(=O)[C@@H]1CSCN1C(=O)[C@H](Cc1c[nH]cn1)NC(=O)[C@@H]1CCCC(=O)N1 [listing 1 of 2 here] |  |  |
| 6.18 | COC(=O)[C@@H]1CCCCN1C(=O)[C@H](Cc1c[nH]cn1)NC(=O)[C@@H]1CCC(=O)N1 [listing 1 of 2 here] |  |  |

From ChEMBL document CHEMBL1121847, “Synthesis of thyrotropin-releasing hormone analogues with selective central nervous system effects” (J Med Chem, 1981)
